Results published in ChEMBL document CHEMBL2375290, “Nonclassical antifolates, part 3: synthesis, biological evaluation and molecular modeling study of some new 2-heteroarylthio-quinazolin-4-ones” (Eur J Med Chem, 2013).
≈ marks a conversion by molar mass, not a printed value.

Key:
Pseudomonas aeruginosa [1] = test: Antimicrobial activity against Pseudomonas aeruginosa after 24 hrs by micro-dilution susceptibility method; type: functional
Procedure, shortened: (§1)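 Broth microdilution in Müller-Hinton broth against S. aureus IFO 3060, B. subtilis IFO 3007, E. coli IFO 3301 and P. aeruginosa IFO 3448. These are the same standard strains used in the disc-diffusion primary screen. Compounds were solubilized in DMSO. MIC recorded as the minimal inhibitory concentration.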

Micrococcus luteus [2] = test: Antimicrobial activity against Micrococcus luteus after 24 hrs by micro-dilution susceptibility method; type: functional
Procedure, shortened: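 MIC by broth microdilution in Müller-Hinton broth against M. luteus IFO 3232, the same strain used in the disc-diffusion primary screen.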

Bacillus subtilis [3] = test: Antimicrobial activity against Bacillus subtilis after 24 hrs by micro-dilution susceptibility method; type: functional; procedure, shortened: as §1
Staphylococcus aureus [4] = test: Antimicrobial activity against Staphylococcus aureus after 24 hrs by micro-dilution susceptibility method; type: functional; procedure, shortened: as §1
Micrococcus luteus [5] = test: Antimicrobial activity against Micrococcus luteus at 100 ug after 24 hrs by agar disc diffusion method; type: functional
Procedure, shortened: (§2)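 Agar disc diffusion on Müller-Hinton agar. Sterile 8 mm filter-paper discs were moistened with the compound in DMSO. Strains were B. subtilis IFO 3007 and M. luteus IFO 3232. Plates were incubated at 37 °C, and growth-inhibition zone diameters were measured in mm after 24 h. DMSO served as the solvent control.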

Bacillus subtilis [6] = test: Antimicrobial activity against Bacillus subtilis at 100 ug after 24 hrs by agar disc diffusion method; type: functional; procedure, shortened: as §2
T47D = test: Cytotoxicity against human T47D cells at 10 uM after 48 hrs by coulter counter analysis; type: functional; conditions: read-out: GI
Hs-578T = test: Cytotoxicity against human Hs578T cells at 10 uM after 48 hrs by coulter counter analysis; type: functional; conditions: read-out: GI
MCF7 = test: Cytotoxicity against human MCF7 cells at 10 uM after 48 hrs by coulter counter analysis; type: functional; conditions: MCF7, 48 h, read-out: GI
MDA-MB-231 = test: Cytotoxicity against human MDA-MB-231 cells at 10 uM after 48 hrs by coulter counter analysis; type: functional; conditions: MDA-MB-231, 48 h, read-out: GI
PC-3 = test: Cytotoxicity against human PC3 cells at 10 uM after 48 hrs by coulter counter analysis; type: functional; conditions: PC-3, 48 h, read-out: GI
UO-31 = test: Cytotoxicity against human UO31 cells at 10 uM after 48 hrs by coulter counter analysis; type: functional; conditions: UO-31, 48 h, read-out: GI
RXF 393 = test: Cytotoxicity against human RXF393 cells at 10 uM after 48 hrs by coulter counter analysis; type: functional; conditions: RXF 393, 48 h, read-out: GI
SN12C = test: Cytotoxicity against human SN12C cells at 10 uM after 48 hrs by coulter counter analysis; type: functional; conditions: read-out: GI
A498 = test: Cytotoxicity against human A498 cells at 10 uM after 48 hrs by coulter counter analysis; type: functional; conditions: A498, 48 h, read-out: GI
CAKI-1 = test: Cytotoxicity against human Caki1 cells at 10 uM after 48 hrs by coulter counter analysis; type: functional; conditions: CAKI-1, 48 h, read-out: GI
[7] = Cytotoxicity against human NCI-ADR-RES cells at 10 uM after 48 hrs by coulter counter analysis; type: functional; conditions: read-out: GI
OVCAR-4 = test: Cytotoxicity against human OVCAR4 cells at 10 uM after 48 hrs by coulter counter analysis; type: functional; conditions: OVCAR-4, 48 h, read-out: GI
UACC-62 = test: Cytotoxicity against human UACC62 cells at 10 uM after 48 hrs by coulter counter analysis; type: functional; conditions: UACC-62, 48 h, read-out: GI
IGROV-1 = test: Cytotoxicity against human IGROV1 cells at 10 uM after 48 hrs by coulter counter analysis; type: functional; conditions: IGROV-1, 48 h, read-out: GI
SK-MEL-5 = test: Cytotoxicity against human SK-MEL-5 cells at 10 uM after 48 hrs by coulter counter analysis; type: functional; conditions: SK-MEL-5, 48 h, read-out: GI
Malme-3M = test: Cytotoxicity against human MALME-3M cells at 10 uM after 48 hrs by coulter counter analysis; type: functional; conditions: read-out: GI
MDA-MB-435 = test: Cytotoxicity against human MDA-MB-435 cells at 10 uM after 48 hrs by coulter counter analysis; type: functional; conditions: MDA-MB-435, 48 h, read-out: GI
SNB-75 = test: Cytotoxicity against human SNB75 cells at 10 uM after 48 hrs by coulter counter analysis; type: functional; conditions: SNB-75, 48 h, read-out: GI
LOX IMVI = test: Cytotoxicity against human LOXIMVI cells at 10 uM after 48 hrs by coulter counter analysis; type: functional; conditions: read-out: GI
SNB-19 = test: Cytotoxicity against human SNB19 cells at 10 uM after 48 hrs by coulter counter analysis; type: functional; conditions: SNB-19, 48 h, read-out: GI
NCI-H522 = test: Cytotoxicity against human NCI-H522 cells at 10 uM after 48 hrs by coulter counter analysis; type: functional; conditions: NCI-H522, 48 h, read-out: GI
SF-295 = test: Cytotoxicity against human SF295 cells at 10 uM after 48 hrs by coulter counter analysis; type: functional; conditions: SF-295, 48 h, read-out: GI
NCI-H23 = test: Cytotoxicity against human NCI-H23 cells at 10 uM after 48 hrs by coulter counter analysis; type: functional; conditions: NCI-H23, 48 h, read-out: GI
[8] = Cytotoxicity against human EKVX cells at 10 uM after 48 hrs by coulter counter analysis; type: functional; conditions: read-out: GI
NCI-H226 = test: Cytotoxicity against human NCI-H226 cells at 10 uM after 48 hrs by coulter counter analysis; type: functional; conditions: NCI-H226, 48 h, read-out: GI
A549 = test: Cytotoxicity against human A549/ATCC cells at 10 uM after 48 hrs by coulter counter analysis; type: functional; conditions: A549, 48 h, read-out: GI
RPMI-8226 = test: Cytotoxicity against human RPMI8226 cells at 10 uM after 48 hrs by coulter counter analysis; type: functional; conditions: RPMI-8226, 48 h, read-out: GI
SR = test: Cytotoxicity against human SR cells at 10 uM after 48 hrs by coulter counter analysis; type: functional; conditions: read-out: GI
MOLT-4 = test: Cytotoxicity against human MOLT4 cells at 10 uM after 48 hrs by coulter counter analysis; type: functional; conditions: MOLT-4, 48 h, read-out: GI
CCRF-CEM = test: Cytotoxicity against human CCRF-CEM cells at 10 uM after 48 hrs by coulter counter analysis; type: functional; conditions: read-out: GI
HL-60(TB) = test: Cytotoxicity against human HL-60(TB) cells at 10 uM after 48 hrs by coulter counter analysis; type: functional; conditions: HL-60, 48 h, read-out: GI
Escherichia coli [9] = test: Antimicrobial activity against Escherichia coli after 24 hrs by micro-dilution susceptibility method
Pseudomonas aeruginosa [10] = test: Antimicrobial activity against Pseudomonas aeruginosa at 200 ug after 24 hrs by agar disc diffusion method; type: functional; conditions: read-out: DIZ
Escherichia coli [11] = test: Antimicrobial activity against Escherichia coli at 200 ug after 24 hrs by agar disc diffusion method; type: functional; conditions: read-out: DIZ
Micrococcus luteus [12] = test: Antimicrobial activity against Micrococcus luteus at 200 ug after 24 hrs by agar disc diffusion method; type: functional; conditions: read-out: DIZ
Bacillus subtilis [13] = test: Antimicrobial activity against Bacillus subtilis at 200 ug after 24 hrs by agar disc diffusion method; type: functional; conditions: read-out: DIZ
Dihydrofolate reductase = molecular target: T1, Dihydrofolate reductase (Bos taurus, UniProt P00376); test: Inhibition of bovine DHFR after 2 mins by spectrophotometry
T1 sequence (P00376 whole entry): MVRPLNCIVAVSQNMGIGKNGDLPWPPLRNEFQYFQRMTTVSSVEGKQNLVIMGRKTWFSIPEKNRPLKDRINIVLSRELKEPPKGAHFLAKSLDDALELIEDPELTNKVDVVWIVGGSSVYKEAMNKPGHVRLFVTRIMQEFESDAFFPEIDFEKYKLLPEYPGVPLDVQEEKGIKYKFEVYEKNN

Staphylococcus aureus [14] = test: Antimicrobial activity against Staphylococcus aureus at 200 ug after 24 hrs by agar disc diffusion method; type: functional; conditions: read-out: DIZ
Pseudomonas aeruginosa [15] = test: Antimicrobial activity against Pseudomonas aeruginosa at 100 ug after 24 hrs by agar disc diffusion method; type: functional; conditions: read-out: DIZ
Escherichia coli [16] = test: Antimicrobial activity against Escherichia coli at 100 ug after 24 hrs by agar disc diffusion method; type: functional; conditions: read-out: DIZ
Staphylococcus aureus [17] = test: Antimicrobial activity against Staphylococcus aureus at 100 ug after 24 hrs by agar disc diffusion method; type: functional; conditions: read-out: DIZ

GENTAMICIN
MIC (Pseudomonas aeruginosa [1]): 1 µg/mL
MIC (Micrococcus luteus [2]): 2 µg/mL
MIC (Bacillus subtilis [3]): 2 µg/mL
MIC (Staphylococcus aureus [4]): 2 µg/mL
inhibition zone (IZ) (Micrococcus luteus [5]): 18 mm
inhibition zone (IZ) (Bacillus subtilis [6]): 25 mm

COc1cc2nc(Sc3cnc(N)s3)n(-c3ccccc3)c(=O)c2cc1OC
inhibition of growth at 10 µM (T47D): < 10%
inhibition of growth at 10 µM (Hs-578T): < 10%
inhibition of growth at 10 µM (MCF7): < 10%
inhibition of growth at 10 µM (MDA-MB-231): 18.6%
inhibition of growth at 10 µM (PC-3): 12%
inhibition of growth at 10 µM (UO-31): 22.2%
inhibition of growth at 10 µM (RXF 393): < 10%
inhibition of growth at 10 µM (SN12C): < 10%
inhibition of growth at 10 µM (A498): < 10%
inhibition of growth at 10 µM (CAKI-1): 17.8%
inhibition of growth at 10 µM [7]: < 10%
inhibition of growth at 10 µM (OVCAR-4): < 10%
inhibition of growth at 10 µM (UACC-62): < 10%
inhibition of growth at 10 µM (IGROV-1): 13%
inhibition of growth at 10 µM (SK-MEL-5): < 10%
inhibition of growth at 10 µM (Malme-3M): < 10%
inhibition of growth at 10 µM (MDA-MB-435): < 10%
inhibition of growth at 10 µM (SNB-75): < 10%
inhibition of growth at 10 µM (LOX IMVI): < 10%
inhibition of growth at 10 µM (SNB-19): < 10%
inhibition of growth at 10 µM (NCI-H522): < 10%
inhibition of growth at 10 µM (SF-295): < 10%
inhibition of growth at 10 µM (NCI-H23): < 10%
inhibition of growth at 10 µM [8]: 12.7%
inhibition of growth at 10 µM (NCI-H226): < 10%
inhibition of growth at 10 µM (A549): < 10%
inhibition of growth at 10 µM (RPMI-8226): 12.5%
inhibition of growth at 10 µM (SR): 14.8%
inhibition of growth at 10 µM (MOLT-4): < 10%
inhibition of growth at 10 µM (CCRF-CEM): < 10%
inhibition of growth at 10 µM (HL-60(TB)): < 10%
MIC (Escherichia coli [9]): 4 µg/mL (≈ 9.7 µM)
MIC (Micrococcus luteus [2]): 4 µg/mL (≈ 9.7 µM)
MIC (Bacillus subtilis [3]): 4 µg/mL (≈ 9.7 µM)
MIC (Staphylococcus aureus [4]): 8 µg/mL (≈ 19.4 µM)
zone of inhibition at 200 µg/disc (Pseudomonas aeruginosa [10]): 14 mm
zone of inhibition at 200 µg/disc (Escherichia coli [11]): 18 mm
zone of inhibition at 200 µg/disc (Micrococcus luteus [12]): 16 mm
zone of inhibition at 200 µg/disc (Bacillus subtilis [13]): 20 mm
IC50 (Dihydrofolate reductase): 500 nM
zone of inhibition at 200 µg/disc (Staphylococcus aureus [14]): 18 mm

CC(=O)NS(=O)(=O)c1ccc(N)cc1 [SULFACETAMIDE]
MIC (Pseudomonas aeruginosa [1]): 2 µg/mL (≈ 9.34 µM)
MIC (Escherichia coli [9]): 1 µg/mL (≈ 4.67 µM)
MIC (Micrococcus luteus [2]): 2 µg/mL (≈ 9.34 µM)
MIC (Bacillus subtilis [3]): 2 µg/mL (≈ 9.34 µM)
MIC (Staphylococcus aureus [4]): 2 µg/mL (≈ 9.34 µM)
zone of inhibition at 100 µg/disc (Pseudomonas aeruginosa [15]): 25 mm
zone of inhibition at 100 µg/disc (Escherichia coli [16]): 28 mm
zone of inhibition at 100 µg/disc (Micrococcus luteus [5]; read-out: DIZ): 18 mm
zone of inhibition at 100 µg/disc (Bacillus subtilis [6]; read-out: DIZ): 22 mm
zone of inhibition at 100 µg/disc (Staphylococcus aureus [17]): 20 mm

CCOC(=O)c1nc(N)sc1Sc1nc2ccc(C)cc2c(=O)n1Cc1ccccc1
MIC (Pseudomonas aeruginosa [1]): 4 µg/mL (≈ 8.84 µM)
MIC (Escherichia coli [9]): 2 µg/mL (≈ 4.42 µM)
MIC (Micrococcus luteus [2]): 4 µg/mL (≈ 8.84 µM)
MIC (Bacillus subtilis [3]): 2 µg/mL (≈ 4.42 µM)
MIC (Staphylococcus aureus [4]): 2 µg/mL (≈ 4.42 µM)
zone of inhibition at 200 µg/disc (Pseudomonas aeruginosa [10]): 18 mm
zone of inhibition at 200 µg/disc (Escherichia coli [11]): 24 mm
zone of inhibition at 200 µg/disc (Micrococcus luteus [12]): 20 mm
zone of inhibition at 200 µg/disc (Bacillus subtilis [13]): 26 mm
IC50 (Dihydrofolate reductase): 4000 nM
zone of inhibition at 200 µg/disc (Staphylococcus aureus [14]): 24 mm
